The record followed here is ChEMBL document CHEMBL3102708, “Chartarlactams A-P, phenylspirodrimanes from the sponge-associated fungus Stachybotrys chartarum with antihyperlipidemic activities” (J Nat Prod, 2014).

Structures are written as SMILES. Active and inactive are the calls of the source. The calls are words filed in the database; no cut-off is given here.

Data set [1] has as its system HepG2. Description: Cytotoxicity against human HepG2 cells up to 100 uM. In kind it is cell-based.
The subject of data set [2] is HepG2. Description: Antihyperlipidemic activity in human HepG2 cells assessed as reduction of oleic acid-induced lipid accumulation at 10 uM […] measured after 6 hrs by Oil Red O staining. In kind it is functional, cell-based. The essentials:
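HepG2 cells were grown in DMEM with 10% FBS and penicillin/streptomycin (100 μg/mL). At 70–80% confluence they received 100 μM oleic acid for 12 h, then 10 μM compound in DMEM/100 μM oleic acid for 6 h more. Lovastatin was the positive control and DMEM/oleic acid the blank. Neutral lipid was stained with Oil Red O and read at 358 nm, n = 8, repeated in triplicate, mean ± SEM.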

The subject of data set [3] is HepG2. Description: Antihyperlipidemic activity in human HepG2 cells assessed as reduction of oleic acid-induced intracellular total cholesterol accumulation at 10 uM […] measured after 6 hrs. In kind it is functional, cell-based. A digest of the protocol: (§1)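 HepG2 cells were kept in DMEM with 10% FBS and penicillin/streptomycin (100 μg/mL). At 70–80% confluence they were loaded with 100 μM oleic acid in DMEM for 12 h, then exposed to 10 μM compound in DMEM/100 μM oleic acid for a further 6 h. Lovastatin was the positive control and DMEM/oleic acid the blank. Intracellular TC and TG were measured with kits, n = 3, repeated in triplicate, mean ± SEM.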

In data set [4] the test system is HepG2. Description: Antihyperlipidemic activity in human HepG2 cells assessed as reduction of oleic acid-induced intracellular triglyceride accumulation at 10 uM […] measured after 6 hrs. In kind it is functional, cell-based. A digest of the protocol: as §1

`C[C@@H]1CC[C@H]2C(C)(C)[C@H](O)[C@H](O)C[C@]2(C)[C@@]12Cc1c(O)cc3c(c1O2)CNC3=O`: the Activity result in the data set with HepG2 [1] is on record as “Non-toxic”.

Take `C[C@@H]1CC[C@H]2C(C)(C)[C@H](O)CC[C@]2(C)[C@@]12Cc1c(O)cc3c(c1O2)C(=O)N(CCO)C3`: the Activity entry in the data set with HepG2 [1] was “Non-toxic”.

With `C[C@@H]1CC[C@H]2C(C)(C)[C@H](O)CC[C@]2(C)[C@@]12Cc1c(O)cc3c(c1O2)CNC3=O`, in the data set on HepG2 [1], the Activity entry was “Non-toxic”.

Turning to `C[C@@H]1CC[C@H]2C(C)(C)[C@H](O)CC[C@]2(C)[C@@]12Cc1c(O[C@H]3O[C@H](CO)[C@@H](O)[C@H](O)[C@H]3O)cc3c(c1O2)CNC3=O`, the Activity entry with HepG2 [1] is listed as “Non-toxic”. The result with HepG2 [2] and with HepG2 [3] was Active.

Regarding `C[C@@H]1CC[C@H]2[C@](C)(CO)[C@H](O)CC[C@]2(C)[C@@]12Cc1c(O)cc3c(c1O2)CNC3=O`, in the data set on HepG2 [1], the Activity result is reported as “Non-toxic”.

Regarding `C[C@H]1CC[C@H]2C(C)(C)[C@H](O)CC[C@]2(C)[C@@]12Cc1c(O)cc3c(c1O2)C(=O)NC3`, the Activity result in the data set with HepG2 [1] is on record as “Non-toxic”. Moreover, the result with HepG2 [2] and in the data set on HepG2 [4] was Active.

For the compound `C[C@@H]1CC[C@H]2C(C)(C)[C@H](O)CC[C@]2(C)[C@@]12Cc1c(O)cc3c(c1O2)/C(=C1\NC(=O)c2cc(O)c4c(c21)O[C@@]1(C4)[C@@H](C)CC[C@@H]2C(C)(C)[C@@H](O)CC[C@]21C)NC3=O`, the Activity entry with HepG2 [1] was “Non-toxic”. Also, the result in the data set with HepG2 [2] and in the data set with HepG2 [3] was Active.

As for `C[C@@H]1CC[C@H]2C(C)(C)[C@H](O)[C@@H](O)C[C@]2(C)[C@@]12Cc1c(O)cc3c(c1O2)CNC3=O`, in the data set on HepG2 [1], the Activity result was “Non-toxic”.

Turning to `CC(=O)O[C@@H]1[C@H](O)C[C@@]2(C)[C@@H](CC[C@@H](C)[C@]23Cc2c(O)cc4c(c2O3)CNC4=O)C1(C)C`, in the data set with HepG2 [1], the Activity result was “Non-toxic”. Moreover, the result in the data set with HepG2 [2] and with HepG2 [4] was Active.

In the case of `C[C@@H]1CC[C@H]2C(C)(C)[C@H](O)[C@H](O)C[C@]2(C)[C@@]12Cc1c(O)cc3c(c1O2)CN(CCO)C3=O`, in the data set on HepG2 [1], the Activity entry was “Non-toxic”.

`C[C@H]1CC[C@H]2C(C)(C)[C@H](O)CC[C@]2(C)[C@@]12Cc1c(O)cc3c(c1O2)CN(CCO)C3=O`: the Activity entry in the data set with HepG2 [1] was “Non-toxic”. The result with HepG2 [2] and in the data set with HepG2 [3] was Active.

For the compound `C[C@@H]1CC[C@H]2C(C)(C)[C@H](O)CC[C@]2(C)[C@@]12Cc1c(O)cc3c(c1O2)C(=O)NC3`, the Activity result with HepG2 [1] is reported as “Non-toxic”. Also, the outcome with HepG2 [2], in the data set on HepG2 [3] and with HepG2 [4] was Active.

`C[C@@H]1CC[C@H]2C(C)(C)C(=O)CC[C@]2(C)[C@@]12Cc1c(O)cc3c(c1O2)CNC3=O`: the Activity entry with HepG2 [1] is “Non-toxic”. Moreover, the outcome with HepG2 [2], in the data set on HepG2 [3] and in the data set with HepG2 [4] was Active.

`CC(=O)O[C@@H]1[C@H](OC(C)=O)C[C@@]2(C)[C@@H](CC[C@@H](C)[C@]23Cc2c(O)cc4c(c2O3)CNC4=O)C1(C)C`: the Activity result in the data set on HepG2 [1] is reported as “Non-toxic”.

In the case of `C[C@@H]1CC[C@H]2C(C)(C)[C@@H](O)[C@H](O)C[C@]2(C)[C@@]12Cc1c(O)cc3c(c1O2)CNC3=O`, the Activity entry in the data set on HepG2 [1] is listed as “Non-toxic”.

Regarding `CC(=O)O[C@@H]1CC[C@@]2(C)[C@@H](CC[C@@H](C)[C@]23Cc2c(O)cc4c(c2O3)CNC4=O)C1(C)C`, in the data set with HepG2 [1], the Activity entry is listed as “Non-toxic”.

In the case of `C[C@H]1CC[C@H]2C(C)(C)[C@H](O)[C@H](O)C[C@]2(C)[C@@]12Cc1c(O)cc3c(c1O2)C(=O)NC3`, the Activity result with HepG2 [1] is reported as “Non-toxic”.

As to `C[C@@H]1CC[C@H]2C(C)(C)[C@H](O)CC[C@]2(C)[C@@]12Cc1c(O)cc3c(c1O2)CN(CCCCC(=O)O)C3=O`, the Activity result with HepG2 [1] is “Non-toxic”.

As to `C[C@@H]1CC[C@H]2C(C)(C)[C@H](O)CC[C@]2(C)[C@@]12Cc1c(O)cc3c(c1O2)CN(CCO)C3=O`, in the data set on HepG2 [1], the Activity entry is on record as “Non-toxic”.

Turning to `C[C@H]1CC[C@H]2C(C)(C)[C@H](O)CC[C@]2(C)[C@@]12Cc1c(O)cc3c(c1O2)CNC3=O`, the Activity entry in the data set with HepG2 [1] was “Non-toxic”.

For `C[C@H]1CC[C@H]2C(C)(C)[C@H](O)[C@H](O)C[C@]2(C)[C@@]12Cc1c(O)cc3c(c1O2)CNC3=O`, the Activity entry with HepG2 [1] was “Non-toxic”.

As to `C[C@@H]1CC[C@H]2C(C)(C)[C@H](O)CC[C@]2(C)[C@@]12Cc1c(O)cc3c(c1O2)C(=O)NC3=O`, in the data set on HepG2 [1], the Activity result was “Non-toxic”.

Take `C[C@@H]1CC[C@H]2C(C)(C)[C@H](O)CC[C@]2(C)[C@@]12Cc1c(O)cc3c(c1O2)CN(C(Cc1ccccc1)C(=O)O)C3=O` (some centres not stated): in the data set with HepG2 [1], the Activity entry is given as “Non-toxic”. Also, the result in the data set on HepG2 [2], in the data set on HepG2 [3] and with HepG2 [4] was Active.
